This is an account of results in ChEMBL document CHEMBL1151755, “Crystal structure of the peroxisome proliferator-activated receptor gamma (PPARgamma) ligand binding domain complexed with a novel partial agonist: a new region of the hydrophobic pocket could be exploited for drug design” (J Med Chem, 2008).

The target in test [1] is T1, Peroxisome proliferator-activated receptor alpha (Homo sapiens) (UniProt Q07869).
T1 sequence (whole entry): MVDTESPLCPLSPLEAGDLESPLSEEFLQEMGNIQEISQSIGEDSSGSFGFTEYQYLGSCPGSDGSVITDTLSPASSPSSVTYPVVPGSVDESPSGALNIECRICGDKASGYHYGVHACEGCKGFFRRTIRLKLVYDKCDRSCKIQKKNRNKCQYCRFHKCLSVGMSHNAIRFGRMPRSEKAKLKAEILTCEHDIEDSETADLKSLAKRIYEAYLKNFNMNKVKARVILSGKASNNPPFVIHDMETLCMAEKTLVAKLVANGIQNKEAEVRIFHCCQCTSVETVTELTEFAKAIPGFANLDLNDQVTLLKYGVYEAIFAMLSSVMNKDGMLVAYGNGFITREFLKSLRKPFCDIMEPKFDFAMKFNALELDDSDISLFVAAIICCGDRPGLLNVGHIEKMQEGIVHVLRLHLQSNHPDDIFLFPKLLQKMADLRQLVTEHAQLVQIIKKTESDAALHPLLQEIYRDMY
Kind of test: Agonist activity at human PPARalpha ligand binding domain expressed in human Hep G2 cells co-transfected with Gal4-DBD by luciferase reporter gene assay relative to Wy 14,643. It is filed as cell-based. To be noted: HepG2. Put shortly: (§1)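 HepG2 cells received the Gal4-receptor LBD construct (50 ng), pGal4UAS-luciferase (100 ng) and pCMVβ (300 ng) by calcium phosphate coprecipitation for 4 h. They were then treated in serum-free DMEM/F-12 with ligand or 0.1% ethanol for 20 h. Luciferase was normalized to β-galactosidase, and efficacy was expressed as percent of the Wy 14,643 maximum (100%). Values are mean ± SEM of 3–5 experiments in triplicate.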
A general note: A reporter such as luciferase makes a cellular process visible.

Test [2] deals with T2, Peroxisome proliferator-activated receptor alpha (Mus musculus) (UniProt P23204).
T2 sequence (whole entry): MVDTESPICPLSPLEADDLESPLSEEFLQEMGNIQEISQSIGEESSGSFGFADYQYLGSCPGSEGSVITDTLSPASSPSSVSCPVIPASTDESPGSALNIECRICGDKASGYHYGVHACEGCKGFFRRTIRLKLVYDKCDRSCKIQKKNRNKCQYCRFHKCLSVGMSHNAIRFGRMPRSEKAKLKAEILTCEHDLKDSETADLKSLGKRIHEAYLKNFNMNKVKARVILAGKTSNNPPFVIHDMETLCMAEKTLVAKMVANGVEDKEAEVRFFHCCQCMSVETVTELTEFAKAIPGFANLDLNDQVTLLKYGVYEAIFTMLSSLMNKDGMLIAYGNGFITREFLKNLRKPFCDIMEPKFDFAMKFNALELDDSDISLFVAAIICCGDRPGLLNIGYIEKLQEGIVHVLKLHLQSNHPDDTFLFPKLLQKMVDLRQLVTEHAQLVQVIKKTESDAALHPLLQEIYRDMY
Kind of test: Agonist activity at mouse PPARalpha ligand binding domain expressed in human Hep G2 cells co-transfected with Gal4-DBD by luciferase reporter gene assay relative to Wy 14,643. To be noted: HepG2. The test is classed as cell-based. The gist of the method: as §1

Test [3] deals with T3, Peroxisome proliferator-activated receptor alpha (Homo sapiens, UniProt Q07869).
T3 sequence (Q07869 whole entry): T1 sequence (whole entry)
Put plainly: Agonist activity at PPARalpha ligand binding domain expressed in human Hep G2 cells co-transfected with Gal4-DBD by luciferase reporter gene assay. The test is classed as cell-based, HepG2. The gist of the method:
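Gal4-LBD fusion vector (50 ng) was co-transfected with pGal4UAS-luciferase (100 ng) and pCMVβ β-galactosidase normalizer (300 ng) into HepG2 cells by calcium phosphate for 4 h. Cells were washed, then given serum-free DMEM/F-12 with ligand or 0.1% ethanol vehicle for 20 h. Luciferase was normalized to β-galactosidase. EC50 came from concentration-response curves, mean ± SEM of 3–5 independent experiments in triplicate.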

Test [4] has as its target T1, Peroxisome proliferator-activated receptor alpha (Homo sapiens). Kind of test: Agonist activity at PPARalpha ligand binding domain expressed in human Hep G2 cells co-transfected with Gal4-DBD by luciferase reporter gene assay relative to Wy 14,643. To be noted: HepG2. It is filed as cell-based. The gist of the method:
as §1

Take `Cc1cccc(Nc2cc(Cl)nc(SCC(=O)O)n2)c1C`: the Efficacy in test [1] and in test [2] was 100% each time.

Compound `O=C(O)[C@H](Cc1ccccc1)Oc1ccc(CCc2ccccc2)cc1` yielded an EC50 in test [3] of 150 nM. Besides, in test [4], the Efficacy was determined as 83%.

Take `O=C(O)[C@H](Cc1ccccc1)Oc1ccc(Cc2ccccc2)cc1`: the EC50 in test [3] was found to be 11 nM. The compound further came in with an Efficacy in test [4] of 107%.

The term EC50 denotes the concentration needed to bring the measured effect to its halfway point. Low readings indicate greater potency, high ones weaker potency.
